Results collected from several papers.
Protocols differ between the studies behind these lines.
Observed: DPPH scavenging

With `Cc1cc(C(C)(C)C)c(O)c(C(C)(C)C)c1` the IC50 was 25.9 µg/mL (absorbance).
With `Cc1ccc(Cl)cc1NC(=O)Cc1c[nH]c2ccccc12` the IC50 was 1620 nM.
`COc1ccc(-c2nc3cc(C)c(C)cc3[nH]2)cc1OCc1ccccc1` gave an IC50 of 1820 nM (absorbance).
`O=C1O[C@H]([C@@H](O)CO)C(O)=C1O` gave an IC50 of 3.6 µg/mL.
`Clc1ccc2[nH]c(-c3cccc(OCc4ccccc4)c3)nc2c1` has an IC50 of 1820 nM (absorbance).
With `O=c1oc2c(O)c(O)cc3c(=O)oc4c(O)c(O)cc1c4c23` the IC50 was 67800 nM (absorbance).
With `CCCCOc1ccc(NC(=O)Cc2c[nH]c3ccccc23)cc1` the IC50 was 2420 nM.
The IC50 of `COc1cc(C(CC(=O)c2ccc(C)cc2)NCCc2ccc(O)c(O)c2)ccc1O` (stereo not drawn) is reported as 21.1 µg/mL.
For `COc1cc(C=Cc2cc(-c3ccc(N(C)C)cc3)nc(O)n2)ccc1O`, the IC50 was 32.5 µg/mL.
The IC50 of `Cc1c(C)c2c(c(C)c1O)CC[C@@](C)(CCC[C@H](C)CCC[C@H](C)CCCC(C)C)O2` is reported as 11.3 µg/mL (absorbance).
The IC50 of `O=C(Cc1c[nH]c2ccccc12)Nc1ccccc1` is reported as 2360 nM.
`O=c1c(O[C@@H]2O[C@H](CO)[C@@H](O)[C@H](O)[C@H]2O)c(-c2ccc(O)c(O)c2)oc2cc(O)cc(O)c12` has an IC50 of 90500 nM (absorbance).
`COc1cc(NC(=O)Cc2c[nH]c3ccccc23)ccc1C` gave an IC50 of 1530 nM.
`O=C(OC[C@H]1O[C@@H](OC(=O)c2cc(O)c(O)c(O)c2)[C@H](OC(=O)c2cc(O)c(O)c(O)c2)[C@@H](OC(=O)c2cc(O)c(O)c(O)c2)[C@@H]1O)c1cc(O)c(O)c(O)c1` gave an IC50 of 11900 nM (absorbance).
With `COc1ccc(NC(=O)Cc2c[nH]c3ccccc23)cc1` the IC50 was 1040 nM.
For `COc1cc(C(CC(=O)c2ccc(Cl)cc2)NCCc2ccc(O)c(O)c2)ccc1O` (stereo not drawn), the IC50 was 15.3 µg/mL.
The IC50 of `COc1ccc(-c2nc3cc(F)ccc3[nH]2)cc1OCc1ccccc1` is reported as 2580 nM (absorbance).
`CCCCCCCCOc1ccc(NC(=O)Cc2c[nH]c3ccccc23)cc1` gave an IC50 of 2450 nM.
`COc1cc(C(CC(=O)c2ccc(C(C)(C)C)cc2)NCCc2ccc(O)c(O)c2)ccc1O` (stereo not drawn) has an IC50 of 15.6 µg/mL.
`Cc1ccc(C)c(NC(=O)Cc2c[nH]c3ccccc23)c1` has an IC50 of 1790 nM.
The IC50 of `COc1ccc(-c2nc3ccccc3[nH]2)cc1OCc1ccccc1` is reported as 1480 nM (absorbance).
